zVAD death inh – inhibitors of zVAD-triggered necroptosis, primary screen, L929 cells; 220,000 tested, 0.38% active; viability rescue, % at 10 µM; L929 zVAD necroptosis rescue, ATP luminescence, 24 h; with zVAD 60 µM;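 active means activation, scaled between plate controls, above about 75%, limit read from the data; inactive means activation under that limit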;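 further: 0% = zVAD with DMSO and 100% = DMSO alone without zVAD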
TNF death inh – inhibitors of TNF-alpha triggered necroptosis, primary screen, cell-based, Jurkat FADD-/-, single concentration; Jurkat FADD-/- TNF necroptosis rescue, ATP luminescence, 24 h; 0 = TNF only, 100 = no-TNF cells; activation (protection from cell death), % at 10 µM; 220,000 tested, 0.068% active; AID 463075, 2010;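 active means activation, meaning protection from cell death, of at least 50% relative to plate controls; inactive means activation below 50%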;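 further: necroptosis triggered by 40 ng/mL TNF-alpha added together with compound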
Runt-SMMHC FRET – inhibitors of RUNX1 Runt–CBFb-SMMHC binding, primary screen, biochemical, FRET, Cerulean-Runt, Venus-CBFb-SMMHC, uHTS; Runt-related transcription factor 1 (Homo sapiens) + Core-binding factor subunit beta …; Cerulean-Runt/Venus-CBFb-SMMHC FRET ratio 530/480, 1 h; inhibition, % at 20 µM; 220,000 tested, 0.74% active;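 active means mean inhibition across duplicate retests at 20 µM reaching about 50%, limit read from the data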;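 further: 0% = DMSO wells and 100% = wells with excess untagged CBFb-SMMHC; inhibitors lower the FRET ratio by blocking Runt binding to CBFb-SMMHC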
Target sequence (Q01196 whole entry, looked up): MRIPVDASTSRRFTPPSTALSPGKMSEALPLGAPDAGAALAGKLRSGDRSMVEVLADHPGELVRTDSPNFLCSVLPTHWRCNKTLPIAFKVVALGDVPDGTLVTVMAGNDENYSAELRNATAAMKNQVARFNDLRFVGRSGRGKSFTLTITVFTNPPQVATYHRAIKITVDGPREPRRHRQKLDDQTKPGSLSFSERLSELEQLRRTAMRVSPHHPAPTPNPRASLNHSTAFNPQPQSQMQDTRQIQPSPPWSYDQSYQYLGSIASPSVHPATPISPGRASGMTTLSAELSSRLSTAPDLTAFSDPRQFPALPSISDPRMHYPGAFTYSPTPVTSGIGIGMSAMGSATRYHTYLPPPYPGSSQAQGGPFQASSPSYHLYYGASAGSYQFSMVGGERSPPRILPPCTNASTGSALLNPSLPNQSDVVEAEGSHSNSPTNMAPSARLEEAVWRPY
Target sequence (Q13951 whole entry, looked up): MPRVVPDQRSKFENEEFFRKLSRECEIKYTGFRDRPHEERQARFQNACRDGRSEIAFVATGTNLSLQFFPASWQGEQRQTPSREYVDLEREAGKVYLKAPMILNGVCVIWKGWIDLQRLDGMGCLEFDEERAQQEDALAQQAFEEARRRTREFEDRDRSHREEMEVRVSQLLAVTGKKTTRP
RanGTP-Impb inh – inhibitors of RanGTP-importin-beta interaction, primary screen, biochemical, FRET, CFP-Ran, YFP-importin-beta, homogeneous; inhibition, % (no concentration beside the values); Ran GTPase (GTP-bound) - importin-beta complex; cell-free CFP-Ran/YFP-importin-beta FRET ratio; 300,000 tested, 1.1% active; AID 2216, 2009;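 active means more than half of the replicate wells show a fall in the fluorescence ratio signal beyond about 16%, limit read from the data, passing the limit was not always enough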;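 further: 0% = DMSO wells and 100% = Ran loaded with GDP instead of GTP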
Hck Nef HTS – inhibitors of Nef-activated human Hck kinase, primary screen, biochemical, Z-Lyte FRET, 384-well, Hck-YEEI. Tyrosine-protein kinase HCK (Homo sapiens), P08631. Recombinant Hck-YEEI plus Nef, Z-Lyte FRET kinase assay. inhibition, % at 20 µM. 220,000 tested, 0.68% active. AID 463187, 2010;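 active means Hck-Nef kinase inhibition above about 50%, limit read from the data; inactive means inhibition below that limit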;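 further: 0% = DMSO with Hck plus Nef and 100% = Hck alone without Nef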
Runt-CBFb FRET – inhibitors of RUNX1 Runt–CBFb binding, primary screen, biochemical, FRET, Cerulean-Runt, Venus-CBFb, uHTS | inhibition, % at 20 µM | Cerulean-Runt/Venus-CBFb FRET ratio 530/480, 1 h | AID 1496, 2009 | 220,000 tested, 0.46% active | Runt-related transcription factor 1 (Homo sapiens) + Core-binding factor subunit beta …;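 active means inhibition over about 50% at 20 µM in the single-dose screen, limit read from the data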;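 further: 0% = DMSO wells and 100% = excess unlabeled CBFb competitor control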
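Measured by: fluorescence energy transfer, 422 nm excitation, 530/480 nm emission; test system: Cerulean-tagged RUNX1 Runt domain (FRET donor) fusion protein; buffer or medium: Tris pH 7.5 buffer with BSA; compound: one dose, 20 µM compound, 1% DMSO; times: two 1 h room-temperature incubations shielded from light; benchmarks: unlabeled CBFb 5 µM, positive control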
RUNX1 CBFb TR – inhibitors of RUNX1 Runt–CBFb binding, biochemical, TR-FRET; 480 tested, 20% active; shares compounds with Runt-CBFb FRET; AID 1502, 2009; TR-FRET RUNX1 Runt domain-CBFb binding; inhibition, % at 20 µM; in the data active means inhibition above about 40%
YIC counter – YIC intramolecular FRET probe signal interference, dose response, counter-screen for RanGTP-importin-beta inhibitor project, biochemical, fluorescence FRET; shares compounds with RanGTP-Impb inh; Purified YIC probe, intramolecular FRET ratio YFP/CFP; IC50, µM; 1,000 tested, 40% active; AID 435026, 2010;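 active means fitted half-maximal inhibitory concentration no more than tenfold above the top dose tested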
Hck Nef conf – retest of Hck:Nef kinase inhibitor hits, confirmation, biochemical, Z-Lyte FRET, 384-well, p-Tyr peptide counterscreen; Recombinant Hck-YEEI:Nef, Z-Lyte FRET kinase assay; 1,300 tested, 28% active; shares compounds with Hck Nef HTS; calls only at 10 µM; AID 463188, 2010;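 active means average inhibition of at least 50%, with Z-scores no higher than 3 in both the phospho-tyrosine peptide and fluorescence counterscreens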
The depositor's hits bear a star. Only some compounds are listed: those with a hit (about 2.1% of all), similar ones and a draw of the others.

How did COc1ccc(CCN(C)C(=S)Nc2cccc(C)c2)cc1OC do in these assays?
RanGTP-Impb inh: 9

How did CS(=O)(=O)N(Cc1ccccc1)c1ccc(C(=O)N2CCc3ccccc3C2)cc1 do in these assays?
zVAD death inh: 0; TNF death inh: 0; Runt-SMMHC FRET: 0; RanGTP-Impb inh: -1; Hck Nef HTS: 1

Results for O=C(NNC(=O)C1[C@H]2CCCC[C@@H]12)c1ccc(=O)oc1 (stereo partly specified) ?
zVAD death inh: 1; TNF death inh: 1; Runt-SMMHC FRET: 82*; RanGTP-Impb inh: 0; Hck Nef HTS: -8; Runt-CBFb FRET: 28

How did COCCN=c1scc(C)n1/N=C/C1CC2C=CC1C2 (stereo unspecified) do in these assays?
zVAD death inh: 2; TNF death inh: 1; Runt-SMMHC FRET: -1; RanGTP-Impb inh: 3; Hck Nef HTS: -4; Runt-CBFb FRET: -1

How did O=C(O)COc1ccc(F)cc1Br do in these assays?
zVAD death inh: 2; TNF death inh: 3; Runt-SMMHC FRET: 0; RanGTP-Impb inh: 25*; Hck Nef HTS: -6; Runt-CBFb FRET: 1; YIC counter: >50

Results for Oc1ccc(/C=N/Nc2cc(N3CCOCC3)nc(N3CCOCC3)n2)cc1 ?
zVAD death inh: 7; TNF death inh: -5; RanGTP-Impb inh: 22*; Hck Nef HTS: 1; YIC counter: >50

How did Oc1nc(Nc2cccc(Cl)c2)sc1/C=C1\C=Nc2ccccc21 do in these assays?
zVAD death inh: 6; TNF death inh: 0; Runt-SMMHC FRET: -38; RanGTP-Impb inh: 11; Hck Nef HTS: 4; Runt-CBFb FRET: -27

How did COc1c(O)ccc(/C=C(\C#N)c2nc3ccccc3[nH]2)c1[N+](=O)[O-] do in these assays?
zVAD death inh: 1; TNF death inh: 3; Runt-SMMHC FRET: 100*; RanGTP-Impb inh: 20*; Hck Nef HTS: 50*; Runt-CBFb FRET: 74*; RUNX1 CBFb TR: 0; Hck Nef conf: inactive

How did CCc1c(C)c2cc(Cl)c(O)c(CN3CCCCC3)c2oc1=O do in these assays?
zVAD death inh: 0; TNF death inh: 0; Runt-SMMHC FRET: 156*; RanGTP-Impb inh: 22*; Hck Nef HTS: 118*; Runt-CBFb FRET: 85*; RUNX1 CBFb TR: -6; YIC counter: 26*

What do the screens show for `Cc1c(O)c(CN2CCCCC2)cc2c3c(c(=O)oc12)CCC3`?
zVAD death inh: 0; TNF death inh: 4; Runt-SMMHC FRET: 58*; RanGTP-Impb inh: 37*; Hck Nef HTS: 9; Runt-CBFb FRET: 90*; YIC counter: 14*

How did Cc1cc(O)c(Oc2cc(C)cc(O)c2O)c(O)c1 do in these assays?
zVAD death inh: 0; TNF death inh: -4; Runt-SMMHC FRET: 62*; RanGTP-Impb inh: -2; Hck Nef HTS: -8; Runt-CBFb FRET: 70*; RUNX1 CBFb TR: 54*

How did CC1(C)Cc2c(c(N3CCOCC3)nc3snc(NC(=O)c4ccccc4)c23)CO1 do in these assays?
zVAD death inh: 0; TNF death inh: 1; Runt-SMMHC FRET: 0; RanGTP-Impb inh: 3; Hck Nef HTS: 3; Runt-CBFb FRET: 0

How did COc1ccc(N(C)C(=O)CN(C)S(=O)(=O)c2ccc3c(c2)c(=O)n(C)c(=O)n3C)c(OC)c1 do in these assays?
RanGTP-Impb inh: -1

How did OCCNc1nc(-c2ccccc2)nc2c1oc1ccccc12 do in these assays?
zVAD death inh: 1; TNF death inh: 6; Runt-SMMHC FRET: -2; RanGTP-Impb inh: 3; Hck Nef HTS: 23; Runt-CBFb FRET: 0

What do the screens show for `COc1ccc(NC(=O)N2CCNC(=O)C2CC(=O)Nc2ccc(F)cc2)cc1` (stereo unspecified)?
RanGTP-Impb inh: -5

How did Cc1sc2nc(SCC(=O)NCc3ccco3)n(-c3ccccc3)c(=O)c2c1C do in these assays?
zVAD death inh: 0; TNF death inh: -3; Runt-SMMHC FRET: -2; RanGTP-Impb inh: 23*; Hck Nef HTS: 2; Runt-CBFb FRET: -2; YIC counter: >50

Results for CCCn1nc(NC(=O)C2CCCO2)c2cc3cccc(C)c3nc21 (stereo unspecified) ?
zVAD death inh: 1; TNF death inh: 0; Runt-SMMHC FRET: 82*; RanGTP-Impb inh: 68*; Hck Nef HTS: 52*; Runt-CBFb FRET: 62*; RUNX1 CBFb TR: 24; Hck Nef conf: inactive

Results for CC(=O)N1CCN(CC(=O)Nc2ccc([N+](=O)[O-])cc2Br)CC1 ?
zVAD death inh: -1; TNF death inh: 2; Runt-SMMHC FRET: 2; RanGTP-Impb inh: 2; Hck Nef HTS: 20; Runt-CBFb FRET: 0

How did CC1=C(C(=O)OCC2CCCO2)C(c2ccccc2OC(C)C)C2=C(CC(c3ccco3)CC2=O)N1 (stereo unspecified) do in these assays?
zVAD death inh: 0; TNF death inh: 2; Runt-SMMHC FRET: 103*; RanGTP-Impb inh: 28*; Hck Nef HTS: 30; Runt-CBFb FRET: 43; YIC counter: 6.9*

What do the screens show for `Cc1cccc(N2CCc3c2nc2ccc(Br)cc2c3N)c1`?
zVAD death inh: 2; TNF death inh: 3; Runt-SMMHC FRET: 78; RanGTP-Impb inh: 6; Hck Nef HTS: 5; Runt-CBFb FRET: 57*; RUNX1 CBFb TR: -14

What do the screens show for `COc1ccc(C2C(C#N)=C(N)Oc3cc4c(cc32)OCO4)cc1` (stereo unspecified)?
zVAD death inh: -1; TNF death inh: -11; Runt-SMMHC FRET: 10; RanGTP-Impb inh: 25*; Hck Nef HTS: 4; Runt-CBFb FRET: 13; YIC counter: >50

How did O=c1[nH][nH]c2ccccc2c1=O do in these assays?
zVAD death inh: 0; TNF death inh: -1; Runt-SMMHC FRET: -3; RanGTP-Impb inh: 0; Hck Nef HTS: -3; Runt-CBFb FRET: 0
